From ChEMBL document CHEMBL4602728, “6-Amino[1,2,5]oxadiazolo[3,4-b]pyrazin-5-ol Derivatives as Efficacious Mitochondrial Uncouplers in STAM Mouse Model of Nonalcoholic Steatohepatitis” (J Med Chem, 2020)
Activity calls are given as the source filed them.

Legend:
[1] = Toxicity in C57BL/6 mouse model of streptozotocin-induced nonalcoholic steatohepatitis assessed as effect on body weight at 25 mg/kg/day, po formulated into HFD administered for 21 days measured during compound dosing; assay type: organism-based; details: in vivo, 504 h
How it was run: (§1)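 STAM male mice received the compound premixed in high-fat diet for 21 days from 6 weeks of age, at 25 mg kg−1 d−1. Body weight was recorded, and livers were weighed after sacrifice at 9 weeks of age. n = 8 per group; Kruskal–Wallis test.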

Mus musculus [2] = experiment: Anti-hepatosteatosis activity in C57BL/6 mouse model of streptozotocin-induced nonalcoholic steatohepatitis assessed as reduction in ballooning score at 25 mg/kg/day, po administered for 21 days formulated into HFD measured post-last dose by […] based histopathological analysis; assay type: functional, organism-based
How it was run: (§2)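 Liver tissue came from STAM male mice fed drug-containing high-fat diet at 25 mg kg−1 d−1 for 21 days from 6 weeks of age. Pieces of the left lateral lobe were Bouin-fixed and paraffin-embedded, then H&E-stained. A pathologist scored steatosis, inflammation and ballooning using the Kleiner NAFLD activity score criteria. n = 8 per group; Kruskal–Wallis test.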

[3] = Toxicity in C57BL/6 mouse model of streptozotocin-induced nonalcoholic steatohepatitis assessed as effect on plasma glucose level at 25 mg/kg/day, po formulated into HFD administered for 21 days measured post last dose by […]; assay type: organism-based; details: in vivo, 504 h
How it was run: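 Nonfasting whole-blood glucose was read with a glucose meter at sacrifice (day 21) in STAM male mice dosed at 25 mg kg−1 d−1 via high-fat diet. Readings above 900 mg/dL were recorded as 900 mg/dL. n = 8; one-way ANOVA.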

[4] = Solubility of compound in PBS at pH 7.4; assay type: physicochemical; details: buffer
[5] = Toxicity in C57BL/6 mouse model of streptozotocin-induced nonalcoholic steatohepatitis assessed as change in plasma AST level at 25 mg/kg/day, po formulated into HFD administered for 21 days measured post last dose; assay type: organism-based; details: in vivo, 504 h
How it was run: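 Plasma was taken at day 21 from STAM mice fed drug in high-fat diet at 25 mg kg−1 d−1. AST activity was read with Infinity AST reagent at 37 °C, measuring absorbance at 340 nm every minute for 20 min. U/L was calculated from ΔA/min times a factor based on the NADH molar absorption coefficient, sample volume and path length. n = 8; one-way ANOVA.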

[6] = Cmax in C57BL/6 mouse at 10 mg/kg, po administered via gavage by LC/MS-MS analysis; assay type: ADME, organism-based; set-up: dose 10 mg/kg, route oral; details: in vivo
How it was run: (§3)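 Male C57BL/6 mice aged 9–12 weeks received a single 10 mg/kg oral gavage bolus. The vehicle was methylcellulose 90–91%, Tween 80 2–3% and DMSO 6–8% (v/v). Tail-tip blood was drawn into heparinized capillaries and spun at 2000g for 10 min. Plasma was extracted with acetonitrile:methanol (9:1) and quantified by LC–MS/MS against spiked plasma standards (1–100 ng). n = 3.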

[7] = Induction of mitochondrial uncoupling in rat L6 cells assessed as increase in oxygen consumption rate incubated for 90 mins by Seahorse XF analyzer based assay; assay type: mitochondria, Mitochondria
[8] = Toxicity in C57BL/6 mouse model of streptozotocin-induced nonalcoholic steatohepatitis assessed as effect on plasma cholesterol level at 25 mg/kg/day, po formulated into HFD administered for 21 days measured post last dose by […] reagent based colorimetric method; assay type: organism-based; details: in vivo, 504 h
How it was run: (§4)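 Cholesterol was measured in day-21 nonfasting plasma of STAM male mice on 25 mg kg−1 d−1 drug in high-fat diet. The colorimetric assay used Infinity cholesterol reagent at 37 °C for 5–20 min, reading absorbance at 500 nm minus 660 nm background. Values were interpolated from a cholesterol standard curve. n = 8; Kruskal–Wallis test.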

Mus musculus [9] = experiment: Anti-hepatosteatosis activity in C57BL/6 mouse model of streptozotocin-induced nonalcoholic steatohepatitis assessed as reduction in inflammation score at 25 mg/kg/day, po administered for 21 days formulated into HFD measured post-last dose by […] based histopathological analysis; assay type: functional, organism-based; how it was run: as §2
[10] = Toxicity in C57BL/6 mouse assessed as increase in body temperature at 5 to 50 mg/kg, po measured upto 4 hrs by rectal probe thermometry; assay type: organism-based; details: in vivo
How it was run: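 Male C57BL/6 mice received a single oral gavage of vehicle or compound at 5, 20 or 50 mg/kg. The vehicle was methylcellulose, Tween 80 and DMSO. Core body temperature was taken with a rectal probe thermometer at set time points. n = 3; two-way repeated measures ANOVA.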

[11] = target: Voltage-gated inwardly rectifying potassium channel KCNH2 (Homo sapiens, UniProt Q12809); experiment: Inhibition of human ERG by Qpatch method
Voltage-gated inwardly rectifying potassium channel KCNH2, sequence (Q12809 whole entry): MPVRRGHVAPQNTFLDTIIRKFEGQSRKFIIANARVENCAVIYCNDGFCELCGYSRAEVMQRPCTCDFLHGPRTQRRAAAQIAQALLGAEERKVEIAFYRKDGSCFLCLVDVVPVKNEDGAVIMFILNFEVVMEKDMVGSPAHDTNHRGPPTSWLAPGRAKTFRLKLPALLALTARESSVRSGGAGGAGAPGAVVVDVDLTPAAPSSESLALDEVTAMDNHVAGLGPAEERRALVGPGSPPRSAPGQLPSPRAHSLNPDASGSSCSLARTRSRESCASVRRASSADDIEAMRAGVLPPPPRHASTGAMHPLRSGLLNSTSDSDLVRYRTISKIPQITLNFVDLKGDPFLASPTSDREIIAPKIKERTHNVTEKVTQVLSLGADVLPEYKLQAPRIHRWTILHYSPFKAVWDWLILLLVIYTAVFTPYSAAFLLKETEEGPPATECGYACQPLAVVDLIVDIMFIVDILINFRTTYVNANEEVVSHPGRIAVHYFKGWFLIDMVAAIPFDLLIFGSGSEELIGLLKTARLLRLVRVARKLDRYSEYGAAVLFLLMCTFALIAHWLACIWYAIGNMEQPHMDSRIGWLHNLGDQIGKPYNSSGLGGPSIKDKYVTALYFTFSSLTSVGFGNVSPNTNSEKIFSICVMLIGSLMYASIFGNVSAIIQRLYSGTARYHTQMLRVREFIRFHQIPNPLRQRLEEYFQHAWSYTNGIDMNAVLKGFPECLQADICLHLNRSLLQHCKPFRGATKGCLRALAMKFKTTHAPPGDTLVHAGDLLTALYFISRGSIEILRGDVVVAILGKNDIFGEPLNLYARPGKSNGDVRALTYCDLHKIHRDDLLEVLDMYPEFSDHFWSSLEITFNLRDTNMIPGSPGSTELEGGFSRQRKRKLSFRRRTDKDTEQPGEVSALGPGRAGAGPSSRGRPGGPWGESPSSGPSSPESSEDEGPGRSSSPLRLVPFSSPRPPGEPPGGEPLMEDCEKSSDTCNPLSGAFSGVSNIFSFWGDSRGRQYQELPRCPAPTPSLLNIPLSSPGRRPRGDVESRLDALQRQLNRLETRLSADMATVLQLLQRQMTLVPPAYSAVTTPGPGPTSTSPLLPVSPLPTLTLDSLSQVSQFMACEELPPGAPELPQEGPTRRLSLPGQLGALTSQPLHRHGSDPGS

[12] = Toxicity in C57BL/6 mouse model of streptozotocin-induced nonalcoholic steatohepatitis assessed as effect on plasma triglyceride level at 25 mg/kg/day, po formulated into HFD administered for 21 days measured post last dose by GPO reagent based colorimetric method; assay type: organism-based; details: in vivo, 504 h
How it was run: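 Plasma triglyceride was measured in day-21 nonfasting plasma from STAM male mice given 25 mg kg−1 d−1 in high-fat diet. Samples were incubated with GPO reagent at 37 °C for 5–20 min until absorbance at 500 nm stabilized. Values were interpolated from a glycerol standard curve. n = 8; Kruskal–Wallis test.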

[13] = Toxicity in C57BL/6 mouse model of streptozotocin-induced nonalcoholic steatohepatitis assessed as effect on food consumption per cage at 25 mg/kg/day, po formulated into HFD administered for 21 days measured during compound dosing (reference value: 318 +/- 13 g); assay type: organism-based; details: in vivo, 504 h
Mus musculus [14] = experiment: Anti-hepatosteatosis activity in C57BL/6 mouse model of streptozotocin-induced nonalcoholic steatohepatitis assessed as fibrosis score at 25 mg/kg/day, po administered for 21 days formulated into HFD measured post-last dose by Picro-Sirius red staining based histopathological analysis (reference value: 0.91 +/- 0.09 %); assay type: functional
[15] = Drug distribution in C57BL/6 mouse liver at 10 mg/kg, po administered via gavage measured after 1 hr by LC/MS-MS analysis; assay type: ADME, organism-based; details: read-out: Drug uptake
How it was run: (§5)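 Male C57BL/6 mice received a single 10 mg/kg oral gavage and were euthanized by cervical dislocation at 1 h. Tissues were rinsed in PBS, snap-frozen, pulverized in liquid nitrogen and homogenized, then spun at 10 000g for 10 min. Supernatants were extracted with acetonitrile:methanol (9:1) and quantified by LC–MS/MS against spiked standards. n = 3.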

[16] = Drug distribution in C57BL/6 mouse kidney at 10 mg/kg, po administered via gavage measured after 1 hr by LC/MS-MS analysis; assay type: ADME, organism-based; details: read-out: Drug uptake; how it was run: as §5
[17] = Toxicity in C57BL/6 mouse model of streptozotocin-induced nonalcoholic steatohepatitis assessed as effect on liver weight at 25 mg/kg/day, po formulated into HFD administered for 21 days measured during compound dosing; assay type: organism-based; details: in vivo, 504 h; how it was run: as §1
Mus musculus [18] = experiment: Anti-hepatosteatosis activity in C57BL/6 mouse model of streptozotocin-induced nonalcoholic steatohepatitis assessed as reduction in ALT level at 25 mg/kg/day, po administered for 21 days formulated into HFD measured post-last dose; assay type: functional, organism-based
How it was run: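 STAM male mice were dosed with compound premixed into high-fat diet (57 kcal % fat) from 6 weeks of age for 21 days, at 25 mg kg−1 d−1. They were sacrificed at 9 weeks of age by cardiac puncture under isoflurane. Nonfasting heparinized blood was spun at 1000g for 15 min at 4 °C, and plasma ALT was read on a dry-chemistry analyzer. n = 8 male mice per group; mean ± SEM.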

[19] = Half life in C57BL/6 mouse at 10 mg/kg, po administered via gavage by LC/MS-MS analysis; assay type: ADME, organism-based; details: in vivo; how it was run: as §3
Mus musculus [20] = experiment: Anti-hepatosteatosis activity in C57BL/6 mouse model of streptozotocin-induced nonalcoholic steatohepatitis assessed as reduction in liver triglyceride level at 25 mg/kg/day, po administered for 21 days formulated into HFD measured post-last dose by triglyceride E test based assay; assay type: functional, organism-based
How it was run: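 STAM male mice received 25 mg kg−1 d−1 in high-fat diet for 21 days and were killed at 9 weeks of age. The right liver lobe was snap-frozen. Total lipids were extracted by Folch's method, with homogenization in chloroform–methanol (2:1, v/v) and overnight incubation at room temperature. n = 8 per group; one-way ANOVA.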

Mus musculus [21] = experiment: Anti-hepatosteatosis activity in C57BL/6 mouse model of streptozotocin-induced nonalcoholic steatohepatitis assessed as reduction in steatosis score at 25 mg/kg/day, po administered for 21 days formulated into HFD measured post-last dose by […] based histopathological analysis; assay type: functional, organism-based; how it was run: as §2
[22] = Cmax in Swiss albino mouse at 10 mg/kg, po administered via gavage by LC/MS-MS analysis; assay type: ADME, organism-based; set-up: dose 10 mg/kg, route oral; details: in vivo
How it was run: (§6)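 Swiss Albino mice were given 10 mg/kg by oral gavage in a triturated Tween 80/0.5% (w/v) methylcellulose formulation, with three replicates per time point. Plasma was precipitated with acetonitrile containing telmisartan internal standard and analyzed by LC–MS/MS using transition m/z 286 → 125. Concentrations came from a standard curve (1–1000 ng/mL).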

[23] = Half life in Swiss albino mouse at 10 mg/kg, po administered via gavage by LC/MS-MS analysis; assay type: ADME, organism-based; details: in vivo; how it was run: as §6
Mus musculus [24] = experiment: Anti-hepatosteatosis activity in C57BL/6 mouse model of streptozotocin-induced nonalcoholic steatohepatitis assessed as fibrosis score at 10 mg/kg/day, po administered for 21 days formulated into HFD measured post-last dose by Picro-Sirius red staining based histopathological analysis (reference value: 0.91 +/- 0.09 %); assay type: functional
[25] = Toxicity in C57BL/6 mouse model of streptozotocin-induced nonalcoholic steatohepatitis assessed as change in plasma AST level at 10 mg/kg/day, po formulated into HFD administered for 21 days measured post last dose; assay type: organism-based; details: in vivo, 504 h
Mus musculus [26] = experiment: Anti-hepatosteatosis activity in C57BL/6 mouse model of streptozotocin-induced nonalcoholic steatohepatitis assessed as reduction in ALT level at 10 mg/kg/day, po administered for 21 days formulated into HFD measured post-last dose; assay type: functional, organism-based
Mus musculus [27] = experiment: Anti-hepatosteatosis activity in C57BL/6 mouse model of streptozotocin-induced nonalcoholic steatohepatitis assessed as reduction in liver triglyceride level at 10 mg/kg/day, po administered for 21 days formulated into HFD measured post-last dose by triglyceride E test based assay; assay type: functional, organism-based
[28] = Toxicity in C57BL/6 mouse model of streptozotocin-induced nonalcoholic steatohepatitis assessed as effect on liver weight at 10 mg/kg/day, po formulated into HFD administered for 21 days measured during compound dosing; assay type: organism-based; details: in vivo, 504 h
[29] = Toxicity in C57BL/6 mouse model of streptozotocin-induced nonalcoholic steatohepatitis assessed as increase in plasma cholesterol level at 25 mg/kg/day, po formulated into HFD administered for 21 days measured post last dose by […] reagent based colorimetric method; assay type: organism-based; details: in vivo, 504 h; how it was run: as §4
[30] = Toxicity in C57BL/6 mouse model of streptozotocin-induced nonalcoholic steatohepatitis assessed as effect on body weight at 10 mg/kg/day, po formulated into HFD administered for 21 days measured during compound dosing; assay type: organism-based; details: in vivo, 504 h
[31] = Toxicity in C57BL/6 mouse model of streptozotocin-induced nonalcoholic steatohepatitis assessed as decrease in food consumption per cage at 10 mg/kg/day, po formulated into HFD administered for 21 days measured during compound dosing relative to control; assay type: organism-based; set-up: scale not given: the % may be the effect or the level left; details: in vivo, 504 h

Structure (SMILES): Oc1nc2nonc2nc1Nc1ccc(OC(F)(F)F)cc1
- Activity [1]: Non-Toxic
- Activity (Mus musculus [2]): Active
- Activity [3]: Non-Toxic
- solubility [4]: > 500 µM
- Activity [5]: Non-Toxic
- Cmax [6]: 80.9 µM
- EC50 [7]: 4.3 µM
- Activity [8]: Non-Toxic
- Activity (Mus musculus [9]): Active
- Activity [10]: Non-Toxic
- inhibition (INH) [11]: Not Active
- Activity [12]: Non-Toxic
- Activity [13]: 331 g
- Activity (Mus musculus [14]): 0.62%
- concentration at 1 h [15]: 15800 ng/g
- concentration at 1 h [16]: 9200 ng/g
- Activity [17]: Non-Toxic
- Activity (Mus musculus [18]): Active
- half-life [19]: 5.7 h
- Activity (Mus musculus [20]): Active
- Activity (Mus musculus [21]): Active

Structure (SMILES): Oc1nc2nonc2nc1NC12CC3CC(CC(C3)C1)C2
- Cmax [22]: 18 µM
- EC50 [7]: 7 µM
- half-life [23]: 1.1 h

Structure (SMILES): CCCc1nc2c(C)cc(-c3nc4ccccc4n3C)cc2n1Cc1ccc(-c2ccccc2C(=O)O)cc1
- Activity (Mus musculus [24]): 0.6%
- Activity [25]: Non-Toxic
- Activity (Mus musculus [26]): Active
- Activity (Mus musculus [27]): Active
- Activity [28]: Toxic
- Activity [29]: Toxic
- Activity [30]: Toxic
- Activity [31]: 9%
